# Assay results as given in ChEMBL document CHEMBL3046772, “Synthesis and antifeedant activity of new oxadiazolyl 3(2H)-pyridazinones” (2003).
# What was measured:
# Format in all cases: functional
# Ostrinia furnacalis [1] = assay: Antifeedant activity against fifth-instar larval stage of Ostrinia furnacalis (Asian corn borer) assessed as feeding deterrence index at 500 mg/kg after 24 hr by diet-choice assay
# Summary of the method: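 Newly moulted fifth-instar larvae offered artificial diet with compound added (dissolved in acetone, mixed into diet ingredients before preparation) at 500 mg/kg versus solvent-only control diet. Five replicates of 10 larvae. After 24 h, deterrency index (%) = [(C − T)/(C + T)] × 100, where C and T are amounts of control and treated diet eaten.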
# Ostrinia furnacalis [2] = assay: Antifeedant activity against fifth-instar larval stage of Ostrinia furnacalis (Asian corn borer) assessed as larval weight gain at 20 mg/kg after 5 days by diet-choice assay (reference value: 43.3 +/- 20.8 mg)
# Ostrinia furnacalis [3] = assay: Antifeedant activity against fifth-instar larval stage of Ostrinia furnacalis (Asian corn borer) assessed as larval weight gain at 10 mg/kg after 5 days by diet-choice assay (reference value: 43.3 +/- 20.8 mg)
# Ostrinia furnacalis [4] = assay: Antifeedant activity against fifth-instar larval stage of Ostrinia furnacalis (Asian corn borer) assessed as larval weight gain at 5 mg/kg after 5 days by diet-choice assay (reference value: 43.3 +/- 20.8 mg)
smiles,measurement,setting,value
CC(C)(C)n1ncc(OCc2nnc(-c3ccccc3F)o2)c(Cl)c1=O,FDI,Ostrinia furnacalis [1],41.34%
CC(C)(C)n1ncc(OCc2nnc(-c3cc(F)c(Cl)cc3Cl)o2)c(Cl)c1=O,FDI,Ostrinia furnacalis [1],35.16%
CC(C)(C)n1ncc(OCc2nnc(-c3ccccc3)o2)c(Cl)c1=O,FDI,Ostrinia furnacalis [1],57.61%
same,Activity,Ostrinia furnacalis [2],6.6 mg
same,Activity,Ostrinia furnacalis [3],16.2 mg
same,Activity,Ostrinia furnacalis [4],42.3 mg
Cc1ccc(-c2nnc(COc3cnn(C(C)(C)C)c(=O)c3Cl)o2)cc1,FDI,Ostrinia furnacalis [1],4.28%
CC(C)(C)n1ncc(OCc2nnc(-c3ccc(F)cc3)o2)c(Cl)c1=O,FDI,Ostrinia furnacalis [1],51.08%
CCc1ccc(-c2nnc(COc3cnn(C(C)(C)C)c(=O)c3Cl)o2)cc1,FDI,Ostrinia furnacalis [1],40.18%
CC(C)(C)n1ncc(OCc2nnc(-c3ccc(Cl)cc3)o2)c(Cl)c1=O,FDI,Ostrinia furnacalis [1],46.73%
COc1ccc(-c2nnc(COc3cnn(C(C)(C)C)c(=O)c3Cl)o2)cc1,FDI,Ostrinia furnacalis [1],38.45%
CC(C)(C)n1ncc(OCc2nnc(-c3cccc(F)c3)o2)c(Cl)c1=O,FDI,Ostrinia furnacalis [1],51.67%
same,Activity,Ostrinia furnacalis [2],8.7 mg
same,Activity,Ostrinia furnacalis [3],22.6 mg
same,Activity,Ostrinia furnacalis [4],38.4 mg
C/C=C(\C)C(=O)O[C@H]1C[C@@H](OC(C)=O)[C@@]2(C(=O)OC)CO[C@H]3[C@@H](O)[C@@](C)([C@]45O[C@@]4(C)[C@@H]4C[C@H]5O[C@@H]5OC=C[C@@]54O)[C@H]4[C@]1(CO[C@]4(O)C(=O)OC)[C@@H]32 [AZADIRACHTIN A],FDI,Ostrinia furnacalis [1],59.9%
same,Activity,Ostrinia furnacalis [2],1.2 mg
same,Activity,Ostrinia furnacalis [3],7.8 mg
same,Activity,Ostrinia furnacalis [4],22 mg
